ChEMBL document CHEMBL4680191, “Discovery of novel akt1 inhibitor induces autophagy associated death in hepatocellular carcinoma cells” (Eur J Med Chem, 2020)
Activity calls are given as the source filed them. The calls are words filed in the database; no cut-off is given here.

Columns and labels:
[1] = system: Hep 3B2; test: Cytotoxicity against human Hep3B cells assessed as reduction in cell viability by MTT assay; type: functional, cell-based
Procedure, shortened: (§1)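 Hepatoma cells were grown in DMEM with 10% FBS and streptomycin, then treated with compounds. Viability was read by MTT.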

[2] = system: HepG2; test: Cytotoxicity against human HepG2 cells assessed as reduction in cell viability by MTT assay; type: functional, cell-based; procedure, shortened: as §1
[3] = system: SMMC-7721; test: Cytotoxicity against human SMMC-7721 cells assessed as reduction in cell viability by MTT assay; type: functional, cell-based; procedure, shortened: as §1
[4] = system: RAC-beta serine/threonine-protein kinase (Homo sapiens), P31751 [S474D]; test: Inhibition of full length human Akt2 S474D mutant assessed as remaining activity at 1 uM using GRPRTSSFAEGKK as substrate incubated for 40 mins by scintillation counting method relative to control
Procedure, shortened: (§2)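 Eurofins KinaseProfiler kinase assay on human Akt1, Akt2 and Akt3. Compounds were tested at 1 µM. Residual kinase activity is reported as % of control.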

[5] = species on record: Homo sapiens; test: Inhibition of full length human Akt1 […] mutant assessed as remaining activity at 1 uM using GRPRTSSFAEGKK as substrate incubated for 40 mins by scintillation counting method relative to control; procedure, shortened: as §2
[6] = biological target: cAMP-dependent protein kinase catalytic subunit alpha (Homo sapiens) (UniProt P17612); test: Inhibition of full length human PKAcalpha assessed as remaining activity at 1 uM using LRRASLG as substrate incubated for 40 mins by scintillation counting method relative to control
Procedure, shortened: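 Run as an outsourced KinaseProfiler service, with human PKA and Akt1, Akt2 and Akt3 in the same panel. Each compound was tested at a single 1 µM concentration, and the result is reported as kinase activity remaining, as a percentage of control.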

[7] = system: RAC-gamma serine/threonine-protein kinase (Homo sapiens), Q9Y243 [S472D]; test: Inhibition of full length human Akt3 S472D mutant assessed as remaining activity at 1 uM using GRPRTSSFAEGKK as substrate incubated for 40 mins by scintillation counting method relative to control; procedure, shortened: as §2
[8] = Inhibition of full length human Akt1 […] mutant using GRPRTSSFAEGKK as substrate incubated for 40 mins by scintillation counting method
Procedure, shortened: (§3)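 Eurofins KinaseProfiler enzymatic assay on human Akt isoforms. IC50 values are the mean of at least three independent replicates ± standard deviation.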

[9] = biological target: RAC-gamma serine/threonine-protein kinase (Homo sapiens, UniProt Q9Y243, S472D); test: Inhibition of full length human Akt3 S472D mutant using GRPRTSSFAEGKK as substrate incubated for 40 mins by scintillation counting method; procedure, shortened: as §3
[10] = system: Huh-7; test: Cytotoxicity against human Huh-7 cells assessed as reduction in cell viability by MTT assay; type: functional, cell-based; procedure, shortened: as §1
[11] = system: Huh-7; test: Induction of autophagy flux arrest in human Huh-7 cells assessed as reduction in LC3 by immunofluorescence staining based assay; type: functional, cell-based
Procedure, shortened: (§4)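 Huh-7 cells with or without 0.2 µM compound were immunofluorescently co-stained for LC3 (autophagosome) and LAMP1 (lysosome). Co-localization was assessed by fluorescence imaging.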

[12] = system: Huh-7; test: Induction of autophagy flux arrest in human Huh-7 cells assessed as reduction in LAMP1 by immunofluorescence staining based assay; type: functional, cell-based; procedure, shortened: as §4

RAC-gamma serine/threonine-protein kinase (Homo sapiens), Q9Y243 [S472D], sequence (Q9Y243 whole entry S472D): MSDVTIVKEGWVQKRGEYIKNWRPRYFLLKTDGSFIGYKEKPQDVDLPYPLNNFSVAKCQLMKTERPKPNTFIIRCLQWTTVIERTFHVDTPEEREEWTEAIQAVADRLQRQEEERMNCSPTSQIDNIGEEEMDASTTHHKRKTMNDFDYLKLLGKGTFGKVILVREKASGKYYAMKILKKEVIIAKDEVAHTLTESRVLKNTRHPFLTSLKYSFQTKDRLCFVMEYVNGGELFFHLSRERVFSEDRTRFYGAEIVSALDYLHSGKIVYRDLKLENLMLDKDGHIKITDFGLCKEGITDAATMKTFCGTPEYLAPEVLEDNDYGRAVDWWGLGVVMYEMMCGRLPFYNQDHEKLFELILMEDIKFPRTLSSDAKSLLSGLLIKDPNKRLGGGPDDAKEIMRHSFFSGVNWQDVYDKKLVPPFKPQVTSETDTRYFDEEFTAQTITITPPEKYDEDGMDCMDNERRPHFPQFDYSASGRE
RAC-gamma serine/threonine-protein kinase, sequence (Q9Y243 2-479 S472D limits assumed): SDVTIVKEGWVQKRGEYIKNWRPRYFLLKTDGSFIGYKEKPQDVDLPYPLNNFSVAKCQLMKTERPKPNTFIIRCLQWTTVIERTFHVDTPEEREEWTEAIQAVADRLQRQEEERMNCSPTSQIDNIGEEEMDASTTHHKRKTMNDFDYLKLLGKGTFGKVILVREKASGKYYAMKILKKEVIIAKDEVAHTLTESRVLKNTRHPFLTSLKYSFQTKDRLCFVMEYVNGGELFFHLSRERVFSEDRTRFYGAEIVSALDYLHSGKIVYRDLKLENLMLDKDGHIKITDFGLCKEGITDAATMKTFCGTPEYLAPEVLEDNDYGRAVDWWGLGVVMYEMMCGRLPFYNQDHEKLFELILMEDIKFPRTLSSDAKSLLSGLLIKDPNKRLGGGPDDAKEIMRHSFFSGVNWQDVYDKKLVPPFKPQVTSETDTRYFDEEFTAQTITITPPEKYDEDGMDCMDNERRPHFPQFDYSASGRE
RAC-beta serine/threonine-protein kinase (Homo sapiens), P31751 [S474D], sequence (P31751 whole entry S474D): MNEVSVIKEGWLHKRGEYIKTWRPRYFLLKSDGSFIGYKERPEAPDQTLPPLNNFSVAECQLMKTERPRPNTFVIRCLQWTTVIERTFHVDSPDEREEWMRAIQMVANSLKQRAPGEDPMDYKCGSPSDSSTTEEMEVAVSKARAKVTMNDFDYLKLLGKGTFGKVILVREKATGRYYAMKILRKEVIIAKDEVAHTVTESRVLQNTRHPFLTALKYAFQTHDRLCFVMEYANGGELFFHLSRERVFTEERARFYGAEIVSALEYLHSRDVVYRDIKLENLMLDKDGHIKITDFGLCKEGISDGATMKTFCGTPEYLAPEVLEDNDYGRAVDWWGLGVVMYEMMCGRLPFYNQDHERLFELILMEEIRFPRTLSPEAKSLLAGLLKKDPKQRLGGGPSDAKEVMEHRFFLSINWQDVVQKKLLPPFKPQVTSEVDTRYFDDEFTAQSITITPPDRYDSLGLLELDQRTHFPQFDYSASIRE

Activity [4] [%] | Activity [5] [%] | Activity [6] [%] | Activity [7] [%] | IC50 [8] [nM] | IC50 [9] [nM] | Compound | IC50 [1] [nM] | IC50 [2] [nM] | IC50 [3] [nM] | IC50 [10] [nM] | Activity [11] | Activity [12]
67 | 1 | 23 | 20 | 39 | 95 | CC(C)NCC(C(=O)N1CCN(c2ncnc3sc4c(c23)CCC4)CC1)c1ccc(Br)cc1 (stereo not given) | 228 | 202 | 521 | 112 | – | –
104 | 26 | 77 | 45 | – | – | CC(C)NCC(C(=O)N1CCN(c2ncnc3sc4c(c23)CCC4)CC1)c1ccc(F)cc1 (stereo not given) | – | – | – | – | – | –
– | – | – | – | 19 | – | CC(C)NC[C@@H](C(=O)N1CCN(c2ncnc3c2[C@H](C)C[C@H]3O)CC1)c1ccc(Cl)cc1 [IPATASERTIB] | 389 | 268 | 661 | 167 | Active | Active
77 | 71 | 80 | 71 | – | – | CC(C)NCC(C(=O)N1CCN(c2ncnc3sc4c(c23)CCN(Cc2ccccc2)C4)CC1)c1ccc(Cl)cc1 (stereo not given) | – | – | – | – | – | –
81 | 78 | 78 | 77 | – | – | CC(C)NCC(C(=O)N1CCN(c2ncnc3sc4c(c23)CCOC4)CC1)c1ccc(Cl)cc1 (stereo not given) | – | – | – | – | – | –
72 | 55 | 78 | 63 | – | – | CC(C)NCC(C(=O)N1CCN(c2ncnc3sc4c(c23)CCCC4)CC1)c1ccc(Cl)cc1 (stereo not given) | – | – | – | – | – | –
81 | 76 | 84 | 78 | – | – | CC(C)NCC(C(=O)N1CCN(c2ncnc3sc4c(c23)CCN(C(C)C)C4)CC1)c1ccc(Cl)cc1 (stereo not given) | – | – | – | – | – | –
101 | 88 | 95 | 92 | – | – | CC(C)NCC(C(=O)N1CCN(c2ncnc3sc4c(c23)CCC4)CC1)c1ccccc1Cl (stereo not given) | – | – | – | – | – | –
56 | 1 | 37 | 15 | 166 | 137 | CCCCNCC(C(=O)N1CCN(c2ncnc3sc4c(c23)CCC4)CC1)c1ccc(Cl)cc1 (stereo not given) | 833 | 914 | 1350 | 367 | – | –
93 | 81 | 81 | 84 | – | – | CCCCNCC(C(=O)N1CCN(c2ncnc3sc4c(c23)CCN(C)C4)CC1)c1ccc(Cl)cc1 (stereo not given) | – | – | – | – | – | –
89 | 75 | 88 | 79 | – | – | CCCN1CCc2c(sc3ncnc(N4CCN(C(=O)C(CNC(C)C)c5ccc(Cl)cc5)CC4)c23)C1 (stereo not given) | – | – | – | – | – | –
81 | 82 | 82 | 76 | – | – | CN1CCc2c(sc3ncnc(N4CCN(C(=O)C(CNC5CCCC5)c5ccc(Cl)cc5)CC4)c23)C1 (stereo not given) | – | – | – | – | – | –
71 | 77 | 92 | 70 | – | – | CC(C)NCC(C(=O)N1CCN(c2ncnc3sc4c(c23)CCN(C2CC2)C4)CC1)c1ccc(Cl)cc1 (stereo not given) | – | – | – | – | – | –
58 | 1 | 31 | 21 | 125 | 101 | CCNCC(C(=O)N1CCN(c2ncnc3sc4c(c23)CCC4)CC1)c1ccc(Cl)cc1 (stereo not given) | 541 | 580 | 1250 | 283 | – | –
73 | 78 | 90 | 73 | – | – | Cc1ccc(C(CNC(C)C)C(=O)N2CCN(c3ncnc4sc5c(c34)CCN(C)C5)CC2)cc1 (stereo not given) | – | – | – | – | – | –
57 | 11 | 45 | 19 | – | – | CC(C)NCC(C(=O)N1CCN(c2ncnc3sc4c(c23)CCC4)CC1)c1ccc(Cl)cc1 (stereo not given) | – | – | – | – | – | –
95 | 86 | 80 | 87 | – | – | CC(C)NCC(C(=O)N1CCN(c2ncnc3sc4c(c23)CCN(C(=O)N(C)C)C4)CC1)c1ccc(Cl)cc1 (stereo not given) | – | – | – | – | – | –
51 | 1 | 29 | 11 | 51 | 45 | O=C(C(CNC1CCCCC1)c1ccc(Cl)cc1)N1CCN(c2ncnc3sc4c(c23)CCC4)CC1 (stereo not given) | 294 | 386 | 978 | 159 | – | –
86 | 18 | 66 | 42 | – | – | COc1ccc(C(CNC(C)C)C(=O)N2CCN(c3ncnc4sc5c(c34)CCC5)CC2)cc1 (stereo not given) | – | – | – | – | – | –
83 | 96 | 86 | 76 | – | – | CC(C)NCC(C(=O)N1CCN(c2ncnc3sc4c(c23)CCN(C)C4)CC1)c1ccccc1Cl (stereo not given) | – | – | – | – | – | –
107 | 95 | 91 | 74 | – | – | CCNCC(C(=O)N1CCN(c2ncnc3sc4c(c23)CCN(C)C4)CC1)c1ccc(Cl)cc1 (stereo not given) | – | – | – | – | – | –
111 | 88 | 97 | 87 | – | – | CC(C)NCC(C(=O)N1CCN(c2ncnc3sc4c(c23)CCN(C)C4)CC1)c1ccc(F)cc1 (stereo not given) | – | – | – | – | – | –
88 | 84 | 95 | 69 | – | – | CN1CCc2c(sc3ncnc(N4CCN(C(=O)C(CNC5CCCCC5)c5ccc(Cl)cc5)CC4)c23)C1 (stereo not given) | – | – | – | – | – | –
82 | 73 | 87 | 71 | – | – | CCN1CCc2c(sc3ncnc(N4CCN(C(=O)C(CNC(C)C)c5ccc(Cl)cc5)CC4)c23)C1 (stereo not given) | – | – | – | – | – | –
78 | 81 | 95 | 76 | – | – | COc1ccc(C(CNC(C)C)C(=O)N2CCN(c3ncnc4sc5c(c34)CCN(C)C5)CC2)cc1 (stereo not given) | – | – | – | – | – | –
86 | 69 | 88 | 72 | – | – | CC(C)NCC(C(=O)N1CCN(c2ncnc3sc4c(c23)CCN(C)C4)CC1)c1ccc(Br)cc1 (stereo not given) | – | – | – | – | – | –
91 | 50 | 72 | 69 | – | – | CC(C)NCC(C(=O)N1CCN(c2ncnc3sc4c(c23)CCN(C)C4)CC1)c1ccc(Cl)cc1 (stereo not given) | – | – | – | – | – | –
